Data from article PMC3227540 (Science translational medicine, 2011).
Like-named read-outs stand apart in the source and are kept apart here.

Key:
serum TTR = serum TTR (Homo sapiens, UniProt P02766); experiment: Stabilization of human serum TTR against acid-mediated denaturation; assay type: biochemical; conditions: 50 μM compound, acid treatment 72 hours
IMR-32 cells = experiment: Inhibition of WT-TTR cytotoxicity towards IMR-32 neuroblastoma cells; assay type: cell-based, human; conditions: fig. S8B
AC16 cells = experiment: Inhibition of V122I TTR cytotoxicity towards AC16 cells; assay type: cell-based, human; conditions: TTR and ligands 8 μM
TTR [1] = molecular target: T1, TTR (Homo sapiens, UniProt P02766); experiment: Surface plasmon resonance; assay type: binding; conditions: SPR
human wild type TTR = human wild type TTR (Homo sapiens, UniProt P02766); experiment: Isothermal titration calorimetry; conditions: two-site binding model; for Kd: ITC
TTR [2] = molecular target: T1, TTR; experiment: Acid-mediated TTR amyloidogenesis; assay type: biochemical; conditions: kinetic aggregation assay over 5 days, TTR 3.6 μM, ligand 3.0 μM
TTR [3] = molecular target: T1, TTR; experiment: Fluorescence polarization; conditions: competitive displacement of probe 1, apparent binding constant
Method in brief: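 Competitive displacement of the fluorescent probe from the TTR thyroxine-binding pocket under physiological conditions. The test compound is titrated from 0.01 to 50 μM, and fluorescence polarization is read at excitation 485 nm and emission 525 nm. The dose-dependent drop in polarization is fitted to give the apparent binding constant, Kapp. Run in triplicate; SD reported.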

COX-1 = COX-1 (Homo sapiens, UniProt P23219); experiment: COX-1 enzymatic inhibition; assay type: biochemical; conditions: read-out: COX-1 inhibition
Sequence of COX-1 (P23219 24-599): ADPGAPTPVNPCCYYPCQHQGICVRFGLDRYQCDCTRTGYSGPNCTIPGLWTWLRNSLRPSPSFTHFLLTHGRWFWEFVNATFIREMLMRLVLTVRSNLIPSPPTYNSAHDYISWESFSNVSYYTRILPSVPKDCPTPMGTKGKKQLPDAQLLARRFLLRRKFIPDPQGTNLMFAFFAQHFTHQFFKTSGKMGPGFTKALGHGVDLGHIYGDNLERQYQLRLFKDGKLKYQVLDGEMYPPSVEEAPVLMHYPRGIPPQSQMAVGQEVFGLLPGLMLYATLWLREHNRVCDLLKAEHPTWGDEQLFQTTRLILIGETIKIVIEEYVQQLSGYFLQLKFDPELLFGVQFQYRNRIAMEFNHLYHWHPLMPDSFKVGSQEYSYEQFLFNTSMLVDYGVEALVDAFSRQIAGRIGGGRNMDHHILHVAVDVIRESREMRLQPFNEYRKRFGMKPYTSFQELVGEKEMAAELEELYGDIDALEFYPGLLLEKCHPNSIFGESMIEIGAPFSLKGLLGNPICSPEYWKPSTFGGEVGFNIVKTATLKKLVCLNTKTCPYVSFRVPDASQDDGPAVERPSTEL

Structure (SMILES) | % tetramer at 72 hrs (of tetramer present at 0 hours) (serum TTR) [%] | Performance against WT-TTR toxicity in IMR-32 cells (in words) (IMR-32 cells) | Rescue of AC16 cell viability from V122I TTR proteotoxicity (in words) (AC16 cells) | koff, fold faster than ligand 7 (TTR [1]) | Kd (human wild type TTR; read-out: Kd1, first site) [nM] | Kd (human wild type TTR; read-out: Kd2, second site) [nM] | ITC binding affinity (in words) (human wild type TTR) | Fibril formation at substoichiometric ligand (in words) (TTR [2]) | fold lower target residence time than ligand 7 (TTR [1]) | Kapp (TTR [3]) [µM] | inhibition at 10 µM (COX-1) [%]
O=[N+]([O-])c1cc(O)c(O)c([N+](=O)[O-])c1 [3,5-dinitrocatechol] | 37.6 | performed poorly | performed poorly |  |  |  |  |  |  |  | 
O=C(c1cc(O)c(O)c([N+](=O)[O-])c1)c1ccccc1F [Ro 41-0960] |  |  | completely rescued | ~ 5 x | 15 | 2000 | low nanomolar affinity | dramatically slowed fibril formation |  |  | 
O=C(O)Cc1ccccc1Nc1c(Cl)cccc1Cl [diclofenac] |  |  |  |  |  |  |  |  | ~40 x | 4.66 | 
O=C(O)c1cccnc1Nc1cccc(C(F)(F)F)c1 [niflumic acid] | 11.5 | performed poorly | performed poorly |  |  |  |  |  | ~ 20 x |  | 94
